Tests used:
Mus musculus [1] = test: Distribution of Radioactivity in small intestine of CD-1 Mice by intravenous administration of compound after 1 day expressed as dose/gram; format: ADME, organism-based; conditions: in vivo, 24 h
Method in brief: (§1)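 Female CD-1 mice, 7 1/2 weeks old (25-29 g), fed and watered ad libitum. Agent given in physiological saline, pH adjusted to 7.4 and filtered, by lateral tail vein injection under ether anesthesia. Tissues collected at 5 min, 1 h, 4 h and 1 day. Injectate samples counted as standard; results as mean % injected dose/g with range.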

Rattus norvegicus [2] = test: Distribution of Radioactivity in small intestine of Fisher 344 Rats by intravenous administration of compound after 5 minutes expressed as dose/gram; format: ADME, organism-based; conditions: in vivo
Method in brief: (§2)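 Female Fischer 344 rats, 10-12 weeks old (170-200 g), food and water ad libitum; four rats per time point. About 6.3 μCi given in 0.05 mL saline (pH 7.4, filtered) by lateral tail vein under ether anesthesia. Tissues sampled at 5 min, 1 h, 4 h or 1 day. %ID/g computed from injectate standards; mean and range given.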

Mus musculus [3] = test: Distribution of Radioactivity in stomach of CD-1 Mice by intravenous administration of compound after 5 minutes expressed as dose/gram; format: ADME, organism-based; conditions: in vivo
Method in brief: (§3)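 Female CD-1 mice, 7 1/2 weeks old (25-29 g), fed and watered ad libitum. Radiotracer in physiological saline, pH 7.4, filtered, injected via lateral tail vein under ether anesthesia. Tissues taken at 5 min, 1 h, 4 h or 1 day. Percent injected dose per gram calculated against assayed samples of the injected solution; mean with range reported.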

Mus musculus [4] = test: Distribution of Radioactivity in stomach of CD-1 Mice by intravenous administration of compound after 4 hr expressed as dose/gram; format: ADME, organism-based; conditions: in vivo; method in brief: as §3
Rattus norvegicus [5] = test: Distribution of Radioactivity in liver of Fisher 344 Rats by intravenous administration of compound after 4 hour expressed as dose/gram; format: ADME, organism-based; conditions: in vivo
Method in brief: (§4)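 Female Fischer 344 rats, 10-12 weeks old (170-200 g), fed and watered ad libitum; four rats per time point. Each received ~6.3 μCi in 0.05 mL saline (pH 7.4, filtered), given by lateral tail vein under ether anesthesia. Tissues taken at 5 min, 1 h, 4 h and 1 day. Injectate standards used; values as mean % injected dose/g with range.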

Mus musculus [6] = test: Distribution of Radioactivity in small intestine of CD-1 Mice by intravenous administration of compound after 4 hr expressed as dose/gram; format: ADME, organism-based; conditions: in vivo; method in brief: as §3
Rattus norvegicus [7] = test: Distribution of Radioactivity in thymus of Fisher 344 Rats by intravenous administration of compound after 4 hour expressed as dose/gram; format: ADME, organism-based; conditions: in vivo; method in brief: as §2
Mus musculus [8] = test: Distribution of Radioactivity in pancreas of CD-1 Mice by intravenous administration of compound after 4 hr expressed as dose/gram; format: ADME, organism-based; conditions: in vivo; method in brief: as §1
Mus musculus [9] = test: Distribution of Radioactivity in adrenals of CD-1 Mice by intravenous administration of compound after 5 minutes expressed as dose/gram; format: ADME, organism-based, Adrenal gland; conditions: in vivo; method in brief: as §1
Rattus norvegicus [10] = test: Distribution of Radioactivity in kidneys of Fisher 344 Rats by intravenous administration of compound after 1 hour expressed as dose/gram; format: ADME, organism-based, Kidney; conditions: in vivo; method in brief: as §4
Mus musculus [11] = test: Distribution of Radioactivity in lungs of CD-1 Mice by intravenous administration of compound after 4 hour expressed as dose/gram; format: ADME, organism-based, Lung; conditions: in vivo; method in brief: as §1
Rattus norvegicus [12] = test: Distribution of Radioactivity in adrenals of Fisher 344 Rats by intravenous administration of compound after 5 minutes expressed as dose/gram; format: ADME, organism-based, Adrenal gland; conditions: in vivo; method in brief: as §4
Mus musculus [13] = test: Distribution of Radioactivity in kidneys of CD-1 Mice by intravenous administration of compound after 4 hr expressed as dose/gram; format: ADME, organism-based, Kidney; conditions: in vivo; method in brief: as §1
Rattus norvegicus [14] = test: Distribution of Radioactivity in kidneys of Fisher 344 Rats by intravenous administration of compound after 5 minutes expressed as dose/gram; format: ADME, organism-based, Kidney; conditions: in vivo; method in brief: as §4
Mus musculus [15] = test: Distribution of Radioactivity in blood of CD-1 Mice by intravenous administration of compound after 1 day expressed as dose/gram; format: ADME, organism-based; conditions: in vivo, 24 h; method in brief: as §1
Rattus norvegicus [16] = test: Distribution of Radioactivity in lungs of Fisher 344 Rats by intravenous administration of compound after 1 hour expressed as dose/gram; format: ADME, organism-based, Lung; conditions: in vivo; method in brief: as §4
Rattus norvegicus [17] = test: Distribution of Radioactivity in thymus of Fisher 344 Rats by intravenous administration of compound after 1 hour expressed as dose/gram; format: ADME, organism-based; conditions: in vivo; method in brief: as §2
Mus musculus [18] = test: Distribution of Radioactivity in spleen of CD-1 Mice by intravenous administration of compound after 1 day expressed as dose/gram; format: ADME, organism-based; conditions: in vivo, 24 h; method in brief: as §3
Mus musculus [19] = test: Distribution of Radioactivity in blood of CD-1 Mice by intravenous administration of compound after 1 hr expressed as dose/gram; format: ADME, organism-based; conditions: in vivo; method in brief: as §1
Rattus norvegicus [20] = test: Distribution of Radioactivity in pancreas of Fisher 344 Rats by intravenous administration of compound after 1 day expressed as dose/gram; format: ADME, organism-based; conditions: in vivo, 24 h; method in brief: as §4
Rattus norvegicus [21] = test: Distribution of Radioactivity in blood of Fisher 344 Rats by intravenous administration of compound after 5 minutes expressed as dose/gram; format: ADME, organism-based; conditions: in vivo; method in brief: as §4
Mus musculus [22] = test: Distribution of Radioactivity in blood of CD-1 Mice by intravenous administration of compound after 4 hour expressed as dose/gram; format: ADME, organism-based; conditions: in vivo; method in brief: as §1
Mus musculus [23] = test: Distribution of Radioactivity in small intestine of CD-1 Mice by intravenous administration of compound after 5 minutes expressed as dose/gram; format: ADME, organism-based; conditions: in vivo; method in brief: as §3
Rattus norvegicus [24] = test: Distribution of Radioactivity in thymus of Fisher 344 Rats by intravenous administration of compound after 1 day expressed as dose/gram; format: ADME, organism-based; conditions: in vivo, 24 h; method in brief: as §2
Rattus norvegicus [25] = test: Distribution of Radioactivity in stomach of Fisher 344 Rats by intravenous administration of compound after 4 hour expressed as dose/gram; format: ADME, organism-based; conditions: in vivo; method in brief: as §2
Mus musculus [26] = test: Distribution of Radioactivity in liver of CD-1 Mice by intravenous administration of compound after 1 hr expressed as dose/gram; format: ADME, organism-based; conditions: in vivo; method in brief: as §1
Mus musculus [27] = test: Distribution of Radioactivity in liver of CD-1 Mice by intravenous administration of compound after 1 day expressed as dose/gram; format: ADME, organism-based; conditions: in vivo, 24 h; method in brief: as §1
Mus musculus [28] = test: Distribution of Radioactivity in small intestine of CD-1 Mice by intravenous administration of compound after 1 hr expressed as dose/gram; format: ADME, organism-based; conditions: in vivo; method in brief: as §1
Mus musculus [29] = test: Distribution of Radioactivity in adrenals of CD-1 Mice by intravenous administration of compound after 4 hr expressed as dose/gram; format: ADME, organism-based, Adrenal gland; conditions: in vivo; method in brief: as §1
Rattus norvegicus [30] = test: Distribution of Radioactivity in blood of Fisher 344 Rats by intravenous administration of compound after 4 hour expressed as dose/gram; format: ADME, organism-based; conditions: in vivo; method in brief: as §4
Rattus norvegicus [31] = test: Distribution of Radioactivity in lungs of Fisher 344 Rats by intravenous administration of compound after 1 day expressed as dose/gram; format: ADME, organism-based, Lung; conditions: in vivo, 24 h; method in brief: as §4
Mus musculus [32] = test: Distribution of Radioactivity in liver of CD-1 Mice by intravenous administration of compound after 4 hour expressed as dose/gram; format: ADME, organism-based; conditions: in vivo; method in brief: as §1
Mus musculus [33] = test: Distribution of Radioactivity in stomach of CD-1 Mice by intravenous administration of compound after 1 hr expressed as dose/gram; format: ADME, organism-based; conditions: in vivo; method in brief: as §3
Rattus norvegicus [34] = test: Distribution of Radioactivity in small intestine of Fisher 344 Rats by intravenous administration of compound after 1 day expressed as dose/gram; format: ADME, organism-based; conditions: in vivo, 24 h; method in brief: as §2
Mus musculus [35] = test: Distribution of Radioactivity in pancreas of CD-1 Mice by intravenous administration of compound after 1 hr expressed as dose/gram; format: ADME, organism-based; conditions: in vivo; method in brief: as §1
Mus musculus [36] = test: Distribution of Radioactivity in thymus of CD-1 Mice by intravenous administration of compound after 1 hr expressed as dose/gram; format: ADME, organism-based; conditions: in vivo; method in brief: as §3
Rattus norvegicus [37] = test: Distribution of Radioactivity in adrenals of Fisher 344 Rats by intravenous administration of compound after 1 hour expressed as dose/gram; format: ADME, organism-based, Adrenal gland; conditions: in vivo; method in brief: as §4
Rattus norvegicus [38] = test: Distribution of Radioactivity in spleen of Fisher 344 Rats by intravenous administration of compound after 1 day expressed as dose/gram; format: ADME, organism-based; conditions: in vivo, 24 h; method in brief: as §2
Rattus norvegicus [39] = test: Distribution of Radioactivity in spleen of Fisher 344 Rats by intravenous administration of compound after 1 hour expressed as dose/gram; format: ADME, organism-based; conditions: in vivo; method in brief: as §2
Mus musculus [40] = test: Distribution of Radioactivity in liver of CD-1 Mice […] by intravenous administration of compound after 5 minutes expressed as dose/gram; format: ADME, organism-based; conditions: in vivo; method in brief: as §1

For beta-[103,106Ru]Ruthenocenylalanine, the Injected (Mus musculus [1]) was 0.059%, the Injected (Rattus norvegicus [2]) was 0.62% and the Injected (Mus musculus [3]) was 0.987%. It also gave an Injected (Mus musculus [4]) of 0.166%, an Injected (Rattus norvegicus [5]) of 0.278% and an Injected (Mus musculus [6]) of 0.367%. The Injected (Rattus norvegicus [7]) was 0.035%, the Injected (Mus musculus [8]) was 0.16% and the Injected (Mus musculus [9]) was 6.85%. The Injected (Rattus norvegicus [10]) was 2.717%, the Injected (Mus musculus [11]) was 0.47% and the Injected (Rattus norvegicus [12]) was 0.275%. It also gave an Injected (Mus musculus [13]) of 1.321%, an Injected (Rattus norvegicus [14]) of 5.44% and an Injected (Mus musculus [15]) of 0.086%. The Injected (Rattus norvegicus [16]) was 0.424%, the Injected (Rattus norvegicus [17]) was 0.13% and the Injected (Mus musculus [18]) was 0.189%. The Injected (Mus musculus [19]) was 1.039%, the Injected (Rattus norvegicus [20]) was 0.035% and the Injected (Rattus norvegicus [21]) was 1.949%. The Injected (Mus musculus [22]) was 0.22%, the Injected (Mus musculus [23]) was 1.739% and the Injected (Rattus norvegicus [24]) was 0.024%. For the same substance, the Injected (Rattus norvegicus [25]) was 0.028%, the Injected (Mus musculus [26]) was 1.784% and the Injected (Mus musculus [27]) was 0.508%. It also gave an Injected (Mus musculus [28]) of 2.641%, an Injected (Mus musculus [29]) of 0.786% and an Injected (Rattus norvegicus [30]) of 0.134%. For the same substance, the Injected (Rattus norvegicus [31]) was 0.065%, the Injected (Mus musculus [32]) was 1.01% and the Injected (Mus musculus [33]) was 0.326%. For the same substance, the Injected (Rattus norvegicus [34]) was 0.044%, the Injected (Mus musculus [35]) was 0.247% and the Injected (Mus musculus [36]) was 0.35%. It also gave an Injected (Rattus norvegicus [37]) of 0.141%, an Injected (Rattus norvegicus [38]) of 0.065% and an Injected (Rattus norvegicus [39]) of 0.14%. For the same substance, the Injected (Mus musculus [40]) was 7.75%.

From ChEMBL document CHEMBL1122792, “Synthesis and biological evaluation of radiolabeled beta-ruthenocenylalanine” (J Med Chem, 1984)
